Compounds with a hit are over-represented: about 3% of the library has one in this group of screens.
Tn6 DDE FP – inhibitors of Tn6 peptide binding to human fibrin DD(E); AID 720509; inhibition, % at 8.3 µM; Fibrin DD(E) TRITC-Tn6 fluorescence polarization displacement; 370,000 compounds, 0.21% hits;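 active = inhibition above a per-campaign cutoff: mean of compounds within control limits plus 3 SD, cut at about 15% in these data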
PLCg1 inh – PLC-gamma1 (human) inhibition, primary screen | 370,000 compounds, 0.84% hits | purified PLC-gamma1, fluorogenic substrate, fluorescence | inhibition, % at 12.2 µM | AID 720700 | P19174
PLC-beta3 inh – PLC-beta3 (human) inhibition, primary screen; Purified PLC-beta3, fluorogenic substrate, fluorescence; Q01970; AID 720704; inhibition, % at 12.2 µM; 370,000 compounds, 0.18% hits; in the data active = inhibition above about 11%
NRP1-CendR mod – alters CendR peptide binding to human NRP-1; AID 602438; 360,000 compounds, 0.85% hits; inhibition, % at 25 µM; FAM-RPARPAR peptide binding to NRP-1, fluorescence polarization;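 active = inhibition or corrected inhibition above about 18%, plus a signal ratio from 0.5 to 1.5, limit read from the data, passing the limit was not always enough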
Target sequence (O14786 whole entry, looked up): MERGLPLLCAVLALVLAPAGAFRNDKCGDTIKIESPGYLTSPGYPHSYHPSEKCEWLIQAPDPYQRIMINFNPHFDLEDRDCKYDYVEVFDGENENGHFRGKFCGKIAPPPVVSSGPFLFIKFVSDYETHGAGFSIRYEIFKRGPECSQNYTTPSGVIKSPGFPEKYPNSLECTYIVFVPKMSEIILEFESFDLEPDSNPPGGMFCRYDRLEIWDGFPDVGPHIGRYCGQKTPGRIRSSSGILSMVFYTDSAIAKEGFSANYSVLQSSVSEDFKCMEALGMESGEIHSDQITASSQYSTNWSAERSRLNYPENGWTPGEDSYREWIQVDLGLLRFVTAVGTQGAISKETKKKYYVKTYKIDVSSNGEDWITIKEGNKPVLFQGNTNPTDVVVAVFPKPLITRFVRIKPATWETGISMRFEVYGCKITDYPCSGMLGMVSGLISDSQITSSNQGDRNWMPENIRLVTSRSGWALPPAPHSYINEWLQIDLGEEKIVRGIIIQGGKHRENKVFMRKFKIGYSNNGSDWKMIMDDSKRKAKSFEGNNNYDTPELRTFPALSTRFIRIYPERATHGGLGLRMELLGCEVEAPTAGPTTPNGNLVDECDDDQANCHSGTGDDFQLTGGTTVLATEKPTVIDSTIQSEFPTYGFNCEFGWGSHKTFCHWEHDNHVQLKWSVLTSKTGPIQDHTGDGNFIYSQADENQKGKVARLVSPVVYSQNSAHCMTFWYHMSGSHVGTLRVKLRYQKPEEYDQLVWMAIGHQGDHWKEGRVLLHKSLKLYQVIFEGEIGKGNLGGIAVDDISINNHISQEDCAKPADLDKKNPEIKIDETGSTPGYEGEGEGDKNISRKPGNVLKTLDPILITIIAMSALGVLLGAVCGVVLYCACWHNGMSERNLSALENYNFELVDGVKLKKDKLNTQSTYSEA
proKLK7 act – activates the human kallikrein-7 zymogen; purified proKLK7, EDANS-DABCYL substrate fluorescence; 100% is mature enzyme control, 0% vehicle; activation, % at 7 µM; 370,000 compounds, 0.9% hits;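 active = activation above the mean of all tested compounds plus 3 SD, computed per campaign excluding outliers beyond control limits, cut at about 13% in these data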
Tn7 DDE FP – disrupts Tn7 cyclic peptide binding to fibrin D-Dimer-E complex. 370,000 compounds, 0.13% hits. inhibition, % at 8.3 µM. FP displacement of FITC-Tn7 peptide from fibrin DD(E); 0% = median of compound wells per plate. AID 720508. P02675;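 active = inhibition above the mean of compounds falling within the control limits plus 3 SD of them, cut at about 14% in these data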
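assay system = human clot-derived fibrin DD(E) complex | quantity = Fibrin-DD(E) at 2 µM final | timing = 10 min preincubation, 3 h with tracer, room temperature | signal = fluorescence polarization | measure = percent inhibition | benchmarks = high control wells with 10 µM unlabelled Aha-Tn7 peptide (full inhibition) | replicates = singlicate testing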
PLCgamma1 ctr – PLC-gamma1 inhibition, counter-screen for PLC-beta3 hits; inhibition, % at 12.3 µM; 3,300 compounds, 3.1% hits; purified PLC-gamma1, fluorogenic substrate, fluorescence; shares compounds with PLCg1 inh; AID 743258
PLCbeta3 conf – confirmation of human PLC-beta3 inhibitors; purified PLC-beta3, fluorogenic substrate fluorescence; shares compounds with PLCg1 inh; 3,300 compounds, 1% hits; inhibition, % at 12.3 µM; AID 743261; in the data active = inhibition above about 11%
A number is an active result; – = inactive; · = no result shown. Rule as the data show it, unless noted: active = inhibition above about 9.5%; inactive = the rest.

SMILES	Tn6 DDE FP	PLCg1 inh	PLC-beta3 inh	NRP1-CendR mod	proKLK7 act	Tn7 DDE FP	PLCgamma1 ctr	PLCbeta3 conf
CC(C)c1cc(C(C)C)c(S(=O)(=O)N2CCC(c3cn4ccccc4n3)CC2)c(C(C)C)c1	–	–	–	·	–	–	·	·
CN(c1ccccc1)S(=O)(=O)c1ccc(NC(=S)NC(=O)C2CC2)cc1	–	10	–	–	–	–	–	–
NC(=NCCc1c[nH]c2ccccc12)NC(=O)c1ccc(Cl)cc1	–	10.0	–	–	–	–	–	–
COC(=O)CN(n1cnnc1)S(=O)(=O)c1ccccc1Cl	–	10	–	–	–	–	–	–
CCOc1ccc(CCNC(=O)C2CCCCC2)cc1OCC	–	–	–	·	·	–	·	·
COc1ccc(S(=O)(=O)NC(C)C(=O)Nc2ccc3c(c2)OCCO3)cc1OC (configuration not stated)	–	–	–	–	–	–	·	·
COc1ccc(S(=O)(=O)N(C)CC(=O)Nc2ccc(F)cc2)cc1	–	–	11	–	–	–	–	–
Cn1c(C(O)c2ccc(Cl)cc2)nc(Cl)c1Cl (configuration not stated)	–	11.1	–	–	–	–	–	–
O=C(NCC1CCCO1)c1cnn2c1NC(c1ccccc1)CC2C(F)(F)F (configuration not stated)	–	12.1	–	–	–	–	–	–
O=C(COC(=O)CCc1nc2ccccc2s1)Nc1cccc(S(=O)(=O)N2CCOCC2)c1	–	11.3	–	–	–	–	–	–
COc1ccc(-c2c(-c3cccc(C)c3)oc3ccc(-c4ccc5c(c4)OCO5)cc23)cn1	–	–	–	–	–	–	·	·
Cc1c(N=C2C=C(Br)C(=O)C(Br)=C2)c(=O)n(-c2ccccc2)n1C	–	–	–	–	–	–	·	·
O=C(NC(=S)Nc1cccc(Cl)c1N1CCOCC1)c1cccs1	–	9.9	–	–	–	–	–	–
C[C@H]1[C@@H](OC(=O)N2CCN(c3ccccc3)CC2)CC[C@@]23CCCN2C(=O)CCC[C@@H]13	–	–	–	·	·	–	·	·
CCN(Cc1ccccc1)C(=O)Cn1cc2c(n1)CCCC2	–	10	–	–	–	–	–	–
CC1(OC(=O)C2CCCC2)C(=O)C=C2C=C(c3ccsc3)N(C3CC3)C=C2C1=O (configuration not stated)	–	–	–	–	–	–	·	·
O=S1(=O)c2ccc(Br)cc2OC[C@@H](Cc2ccccc2)N1Cc1cn(CC2CCCCC2)nn1	–	10	–	·	–	–	–	–
CCn1c(=S)sc2c(=O)n(CC(=O)Nc3cccc(Cl)c3)c(C)nc21	–	10.3	–	–	–	–	–	10.9
CCN(CC)CCNC(=O)C1(O)c2cc(Br)ccc2NC(=O)N1c1ccc(Cl)cc1 (configuration not stated)	–	12	–	–	–	–	–	–
COc1ccc(OC)c(/C=C/C(=O)OCC(=O)Nc2cccc(C(C)=O)c2)c1	–	–	–	–	–	–	·	·
CCOC(=O)N1C(=O)C[C@](Sc2ccc(OC)cc2)(C(=O)N(C)C)[C@H]1c1ccc(OC)cc1	–	–	–	·	–	–	·	·
O=C(Nc1ccc2c(c1)OCO2)NC1CCCCN(Cc2cccc(Cl)c2)C1=O (configuration not stated)	–	–	–	·	–	–	·	·
COC(=O)[C@@H]1C[C@@]2(c3ccccc3)c3ccccc3N(S(=O)(=O)c3ccccc3)[C@H]2N1C(=O)CNC1CCCCC1	–	–	–	·	–	–	·	·
CCC(C)Nc1nc2c(c(=O)[nH]c(=O)n2C)n1CCCc1ccccc1 (configuration not stated)	–	10	–	–	–	–	–	–
COc1ccc(CN2C[C@]3(C=C(C)Cn4c(=O)n(-c5ccccc5)c(=O)n43)N=C2NC(=O)c2ccccc2)c(OC)c1	–	–	–	·	–	–	·	·
SMILES	Tn6 DDE FP	PLCg1 inh	PLC-beta3 inh	NRP1-CendR mod	proKLK7 act	Tn7 DDE FP	PLCgamma1 ctr	PLCbeta3 conf
CCOC(=O)[C@@]12CCC3=C1N(CCC3)C(=O)[C@H](CC(=O)NCC13CC4CC(CC(C4)C1)C3)C2	–	–	–	·	–	–	·	·
Cc1ccc(/C=N\NC(=O)CN2CCN(S(=O)(=O)c3ccc(Br)cc3)CC2)s1	–	–	–	·	–	–	·	·
O=C(Cn1cc2c(n1)CCCCC2)NCc1ccccc1	–	–	–	–	–	–	·	·
CC(=O)CC[C@@H]1CC[C@]2(CCCN(S(=O)(=O)C3CCCCC3)C2)O1	–	–	–	·	–	–	·	·
CCNCc1cc(OCC)c(OCC(=O)NCCc2ccccc2)cc1Cl	–	12	–	–	–	–	–	–
Cc1noc(C)c1S(=O)(=O)Nc1ccc2c(c1)C(=O)N([C@H](C)CO)C[C@H](C)[C@H](CN(C)C(=O)NC(C)C)OCCCC[C@@H](C)O2	–	11	–	–	–	–	–	–
COC(=O)[C@@]12CCCCC=C1N(CCc1ccc(Cl)cc1)C(=O)[C@H]2CC(=O)NCc1cccc(C(F)(F)F)c1	–	–	–	·	–	–	·	·
CC1(C)Cc2nc(Cl)c(C(N)=O)cc2CO1	–	10.2	–	–	–	–	–	–
C=CCN(Cc1ccc2c(c1)OCO2)C(C#Cc1ccccc1)c1ccccc1C(F)(F)F (configuration not stated)	–	–	–	·	–	–	·	·
COc1ccc(S[C@]2(C(=O)N3CCN(c4ncccn4)CC3)CC(=O)N[C@@H]2c2ccc(OC)cc2)cc1	–	–	–	·	–	–	·	·
O=c1c(-c2ccc(O)cc2)coc2c(C3O[C@H](CO)[C@@H](O)[C@H](O)[C@H]3O)c(O)ccc12 (some centres not stated)	–	–	–	–	–	–	·	·
O=c1[nH]n(-c2ccccc2Cl)c(=O)c2ccccc12	–	14	–	–	–	–	–	–
CCCCCCC/C=C(\C)[C@@H](O)[C@@H](C)C(=O)N1CCC[C@@H]1C(=O)O	–	–	–	·	·	–	·	·
CN(C)C(=O)OCC1COc2ccccc2O1 (configuration not stated)	–	9.9	–	–	–	–	–	–
O=C1c2ccccc2C(=O)N1Cc1cccnc1	–	12	–	–	–	–	–	–
O=C(O)c1ccccc1C(=O)Nc1ccc(S(=O)(=O)N2CCCC2)cc1	–	10.5	–	–	–	–	–	–
Cc1ccc(S(=O)(=O)N=C2SCCCS2)cc1	–	9.9	–	–	–	–	–	–
COc1ccc(CNC(=O)O[C@H]2CC[C@@]34CCCN3C(=O)CCC[C@H]4C2)cc1OC	–	–	–	·	·	–	·	·
O=C1CC(c2ccc3c(c2)OCO3)N=C2N(Cc3ccc4c(c3)OCO4)C/C(=C/c3ccccc3)N12 (configuration not stated)	–	–	–	·	·	–	·	·
O=C(NCCc1ccncc1)C(F)(F)F	–	11	–	–	–	–	–	–
O=C(CSCc1ccc(Br)cc1)Nc1ccc(S(=O)(=O)N2CCOCC2)cc1	–	–	–	–	–	–	·	·
